# From ChEMBL document CHEMBL5329156, “Discovery and development of novel substituted monohydrazides as potent antifungal agents” (RSC Med Chem, 2023)
# Legend:
# [Candida] auris [1] = Antifungal activity against Candida auris AR Bank # 0384 assessed as fungal growth inhibition by double dilution method; assay type: functional; details: Candidozyma auris
# Procedure, shortened: (§1)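 Broth microdilution after CLSI M27-A3/M38-A2 with minor changes. Single colony grown overnight in YPD at 35 °C, 200 rpm. Compound final range 0.06-31.3 µg/mL; incubated 48 h at 35 °C.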
# Aspergillus fumigatus [2] = assay: Antifungal activity against Aspergillus fumigatus NRRL 5109 assessed as fungal growth inhibition by double dilution method; assay type: functional
# Candida albicans [3] = assay: Antifungal activity against itraconazole/fluconazole resistant Candida albicans ATCC 90819 assessed as fungal growth inhibition by double dilution method; assay type: functional
# Procedure, shortened: (§2)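 Broth microdilution after CLSI M27-A3/M38-A2 with minor modifications. A single colony was grown overnight in YPD at 35 °C with shaking at 200 rpm. Cells were mixed 1:1 with compound (final 0.06-31.3 µg/mL, from DMSO stocks) and incubated 48 h at 35 °C.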
# Saccharomyces cerevisiae [4] = assay: Antifungal activity against Saccharomyces cerevisiae AR Bank # 400 assessed as fungal growth inhibition by double dilution method; assay type: functional; procedure, shortened: as §1
# HepG2 = assay: Cytotoxicity against human HepG2 cells assessed as reduction in cell viability upto 31.3 microg/ml; assay type: toxicity, cell-based; details: dose < 31.3 µg/ml
# Procedure, shortened: (§3)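 Cells in DMEM with 10% FBS and 1% Pen/Strep, seeded at 10,000 cells/well and held overnight at 37 °C, 5% CO2. Compounds added at final 31.3-0.12 µg/mL (0.05% DMSO vehicle) for 24 h. Resazurin then added for 6 h; fluorescence read at ex 560/em 590. Triton X-100 1% as positive control; values normalized to vehicle. Run in quadruplicate.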
# [Candida] auris [5] = Antifungal activity against Candida auris AR Bank # 383 assessed as fungal growth inhibition by double dilution method; assay type: functional; details: Candidozyma auris; procedure, shortened: as §1
# Aspergillus flavus = assay: Antifungal activity against Aspergillus flavus ATCC MYA-3631 assessed as fungal growth inhibition by double dilution method; assay type: functional
# Nakaseomyces glabratus [6] = assay: Antifungal activity against Candida glabrata ATCC 2001 assessed as fungal growth inhibition by double dilution method; assay type: functional; procedure, shortened: as §1
# HEK293 = assay: Cytotoxicity against human HEK-293 cells assessed as reduction in cell viability at 31.3 microg/ml; assay type: toxicity, cell-based; details: dose 31.3 µg/ml; procedure, shortened: as §3
# Cryptococcus neoformans = assay: Antifungal activity against Cryptococcus neoformans ATCC MYA-895 assessed as fungal growth inhibition by double dilution method; assay type: functional; procedure, shortened: as §1
# Candida albicans [7] = assay: Antifungal activity against itraconazole/fluconazole resistant Candida albicans ATCC MYA-1237 assessed as fungal growth inhibition by double dilution method; assay type: functional; procedure, shortened: as §2
# Pichia kudriavzevii [8] = assay: Antifungal activity against Pichia kudriavzevii AR Bank # 397 assessed as fungal growth inhibition by double dilution method; assay type: functional; procedure, shortened: as §1
# Candida albicans [9] = assay: Antifungal activity against itraconazole/fluconazole susceptible Candida albicans ATCC MYA-2310 assessed as fungal growth inhibition by double dilution method; assay type: functional; procedure, shortened: as §2
# Pichia kudriavzevii [10] = assay: Antifungal activity against Pichia kudriavzevii ATCC 6258 assessed as fungal growth inhibition by double dilution method; assay type: functional; procedure, shortened: as §1
# Candida albicans [11] = assay: Antifungal activity against itraconazole/fluconazole susceptible Candida albicans ATCC MYA-2876 assessed as fungal growth inhibition by double dilution method; assay type: functional; procedure, shortened: as §2
# [Candida] auris [12] = Antifungal activity against Candida auris AR Bank # 0390 assessed as fungal growth inhibition by double dilution method; assay type: functional; details: Candidozyma auris; procedure, shortened: as §1
# Aspergillus fumigatus [13] = assay: Antifungal activity against Aspergillus fumigatus NRRL 163 assessed as fungal growth inhibition by double dilution method; assay type: functional
# [Candida] auris [14] = Antifungal activity against Candida auris AR Bank # 381 assessed as fungal growth inhibition by double dilution method; assay type: functional; details: Candidozyma auris; procedure, shortened: as §1
# Candida duobushaemulonii [15] = assay: Antifungal activity against Candida duobushaemulonii AR Bank # 392 assessed as fungal growth inhibition by double dilution method; assay type: functional; details: Candidozyma duobushaemuli; procedure, shortened: as §1
# [Candida] haemuloni [16] = Antifungal activity against Candida haemulonii AR Bank # 395 assessed as fungal growth inhibition by double dilution method; assay type: functional; details: Candidozyma haemuli; procedure, shortened: as §1
# [Candida] auris [17] = Antifungal activity against Candida auris AR Bank # 382 assessed as fungal growth inhibition by double dilution method; assay type: functional; details: Candidozyma auris; procedure, shortened: as §1
# Candida albicans [18] = assay: Antifungal activity against Candida albicans ATCC 64124 assessed as fungal growth inhibition by double dilution method; assay type: functional; procedure, shortened: as §2
# [Candida] auris [19] = Antifungal activity against Candida auris AR Bank # 388 assessed as fungal growth inhibition by double dilution method; assay type: functional; details: Candidozyma auris; procedure, shortened: as §1
# Saccharomyces cerevisiae [20] = assay: Antifungal activity against Saccharomyces cerevisiae AR Bank # 399 assessed as fungal growth inhibition by double dilution method; assay type: functional; procedure, shortened: as §1
# Aspergillus terreus = assay: Antifungal activity against Aspergillus terreus ATCC MYA-3633 assessed as fungal growth inhibition by double dilution method; assay type: functional
# [Candida] haemuloni [21] = Antifungal activity against Candida haemulonii AR Bank # 393 assessed as fungal growth inhibition by double dilution method; assay type: functional; details: Candidozyma haemuli; procedure, shortened: as §1
# Candida albicans [22] = assay: Antifungal activity against Candida albicans ATCC 10231 assessed as fungal growth inhibition by double dilution method; assay type: functional; procedure, shortened: as §1
# Aspergillus nidulans = assay: Antifungal activity against Aspergillus nidulans ATCC 38163 assessed as fungal growth inhibition by double dilution method; assay type: functional
# Kodamaea ohmeri = assay: Antifungal activity against Kodamaea ohmeri AR Bank # 396 assessed as fungal growth inhibition by double dilution method; assay type: functional; procedure, shortened: as §1
# Aspergillus fumigatus [23] = assay: Antifungal activity against Aspergillus fumigatus NRRL 6113 assessed as fungal growth inhibition by double dilution method; assay type: functional
# [Candida] auris [24] = Antifungal activity against Candida auris AR Bank # 387 assessed as fungal growth inhibition by double dilution method; assay type: functional; details: Candidozyma auris; procedure, shortened: as §1
# [Candida] auris [25] = Antifungal activity against Candida auris AR Bank # 384 assessed as fungal growth inhibition by double dilution method; assay type: functional; details: Candidozyma auris; procedure, shortened: as §1
# [Candida] auris [26] = Antifungal activity against Candida auris AR Bank # 385 assessed as fungal growth inhibition by double dilution method; assay type: functional; details: Candidozyma auris; procedure, shortened: as §1
# Nakaseomyces glabratus [27] = assay: Antifungal activity against Candida glabrata ATCC 22019 assessed as fungal growth inhibition by double dilution method; assay type: functional; procedure, shortened: as §1
# [Candida] auris [28] = Antifungal activity against Candida auris AR Bank # 386 assessed as fungal growth inhibition by double dilution method; assay type: functional; details: Candidozyma auris; procedure, shortened: as §1
# Candida albicans [29] = assay: Antifungal activity against itraconazole/fluconazole resistant Candida albicans ATCC MYA-1003 assessed as fungal growth inhibition by double dilution method; assay type: functional; procedure, shortened: as §2
# Candida duobushaemulonii [30] = assay: Antifungal activity against Candida duobushaemulonii AR Bank # 391 assessed as fungal growth inhibition by double dilution method; assay type: functional; details: Candidozyma duobushaemuli; procedure, shortened: as §1
# Clavispora lusitaniae = assay: Antifungal activity against Clavispora lusitaniae AR Bank # 398 assessed as fungal growth inhibition by double dilution method; assay type: functional; procedure, shortened: as §1
# [Candida] auris [31] = Antifungal activity against Candida auris AR Bank # 390 assessed as fungal growth inhibition by double dilution method; assay type: functional; details: Candidozyma auris; procedure, shortened: as §1
# J774.A1 = assay: Cytotoxicity against J774A.1 cells assessed as reduction in cell viability at 31.3 microg/ml; assay type: toxicity, cell-based; details: mouse, dose 31.3 µg/ml; procedure, shortened: as §3
# [Candida] auris [32] = Antifungal activity against Candida auris AR Bank # 389 assessed as fungal growth inhibition by double dilution method; assay type: functional; details: Candidozyma auris; procedure, shortened: as §1
# Candida duobushaemulonii [33] = assay: Antifungal activity against Candida duobushaemulonii AR Bank # 394 assessed as fungal growth inhibition by double dilution method; assay type: functional; details: Candidozyma duobushaemuli; procedure, shortened: as §1
smiles,measurement,setting,value
O=C(NNc1cccc(Cl)c1)c1cnccn1,MIC,[Candida] auris [1],1.95 mg/L
same,MIC,Aspergillus fumigatus [2],> 31.3 mg/L
same,MIC,Candida albicans [3],3.9 mg/L
same,MIC,Saccharomyces cerevisiae [4],0.98 mg/L
same,Activity,HepG2,Non-Toxic
same,MIC,[Candida] auris [5],0.24 mg/L
same,MIC,Aspergillus flavus,> 31.3 mg/L
same,MIC,Nakaseomyces glabratus [6],3.9 mg/L
same,Activity,HEK293,Non-Toxic
same,MIC,Cryptococcus neoformans,0.24 mg/L
same,MIC,Candida albicans [7],0.98 mg/L
same,MIC,Pichia kudriavzevii [8],0.12 mg/L
same,MIC,Candida albicans [9],7.8 mg/L
same,MIC,Pichia kudriavzevii [10],0.24 mg/L
same,MIC,Candida albicans [11],1.95 mg/L
same,MIC,[Candida] auris [12],0.98 mg/L
same,MIC,Aspergillus fumigatus [13],> 31.3 mg/L
same,MIC,[Candida] auris [14],0.49 mg/L
same,MIC,Candida duobushaemulonii [15],0.12 mg/L
same,MIC,[Candida] haemuloni [16],0.24 mg/L
same,MIC,[Candida] auris [17],0.12 mg/L
same,MIC,Candida albicans [18],1.95 mg/L
same,MIC,[Candida] auris [19],0.24 mg/L
same,MIC,Saccharomyces cerevisiae [20],0.98 mg/L
same,MIC,Aspergillus terreus,0.98 mg/L
same,MIC,[Candida] haemuloni [21],0.24 mg/L
same,MIC,Candida albicans [22],0.24 mg/L
same,MIC,Aspergillus nidulans,0.98 mg/L
same,MIC,Kodamaea ohmeri,0.12 mg/L
same,MIC,Aspergillus fumigatus [23],> 31.3 mg/L
same,MIC,[Candida] auris [24],0.24 mg/L
same,MIC,[Candida] auris [25],0.98 mg/L
same,MIC,[Candida] auris [26],0.24 mg/L
same,MIC,Nakaseomyces glabratus [27],1.95 mg/L
same,MIC,[Candida] auris [28],≤ 0.06 mg/L
same,MIC,Candida albicans [29],0.98 mg/L
same,MIC,Candida duobushaemulonii [30],0.24 mg/L
same,MIC,Clavispora lusitaniae,0.49 mg/L
same,MIC,[Candida] auris [31],0.49 mg/L
same,Activity,J774.A1,Non-Toxic
same,MIC,[Candida] auris [32],0.24 mg/L
same,MIC,Candida duobushaemulonii [33],0.12 mg/L
